This note sets out measurements from ChEMBL document CHEMBL1800058, “Lathyrane diterpenoids from the roots of Euphorbia micractina and their biological activities” (J Nat Prod, 2011).

SMILES strings stand for the structures. Calls of active or inactive are those of the source. The rule behind the calls is not given here.

For one experiment, the system named is HCT-8. Description: Cytotoxicity against human HCT8 cells at 10^-6 M after 96 hrs by MTT assay. In kind it is functional, cell-based. For orientation: Tetrazolium dyes change colour on reduction, which living cells bring about.
A further experiment has as its system Liver microsomes. Kind of experiment: Antioxidant activity against Fe2+-cystine-induced lipid peroxidation in rat liver microsomes at 10^-6 M after 15 mins by thiobarbituric acid method. The class given is functional. Particulars: Microsome. Background: Liver microsomes are a subcellular fraction often used to study metabolism.
The test system of a further experiment is BGC-823. Kind of experiment: Cytotoxicity against human BGC823 cells at 10^-6 M after 96 hrs by MTT assay. In kind it is functional, cell-based.
The subject of another experiment is KETR3. Kind of experiment: Cytotoxicity against human Ketr3 cells at 10^-6 M after 96 hrs by MTT assay. In kind it is functional, cell-based.
The next experiment concerns A549. Kind of experiment: Cytotoxicity against human A549 cells at 10^-6 M after 96 hrs by MTT assay. The class given is functional, cell-based.
For another experiment, the system named is Aorta. Description: Vasorelaxant activity in Sprague-Dawley rat […] thoracic aorta assessed as inhibition of phenylephrine-induced vasoconstriction at 10^-6 M relative to control. The class given is functional. Also on record: scale not given: the % may be the effect or the level left. The method in brief:
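Read-out was percent relaxation of phenylephrine-precontracted vessels. Verapamil served as the positive control at the same test concentration.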

The target in experiment [1] is T1, Tyrosine-protein phosphatase non-receptor type 1 (Homo sapiens) (UniProt P18031).
T1 sequence (whole entry): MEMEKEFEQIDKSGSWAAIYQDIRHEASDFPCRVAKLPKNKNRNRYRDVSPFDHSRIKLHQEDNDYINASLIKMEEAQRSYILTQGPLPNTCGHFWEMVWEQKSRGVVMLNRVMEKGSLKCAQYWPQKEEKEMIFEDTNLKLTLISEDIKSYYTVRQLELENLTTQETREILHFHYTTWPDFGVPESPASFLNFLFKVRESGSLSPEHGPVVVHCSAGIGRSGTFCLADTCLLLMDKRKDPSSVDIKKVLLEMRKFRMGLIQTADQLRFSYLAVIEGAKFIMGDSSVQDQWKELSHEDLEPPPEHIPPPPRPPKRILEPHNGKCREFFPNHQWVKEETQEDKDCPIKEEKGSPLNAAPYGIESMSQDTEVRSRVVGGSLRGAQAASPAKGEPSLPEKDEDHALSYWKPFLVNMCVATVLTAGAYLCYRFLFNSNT
Description: Inhibition of human recombinant GST-tagged PTP1B assessed as conversion of para-nitrophenyl phosphate to para-nitrophenol at 10^-6 M after 10 mins by microplate spectrophotometer analysis.

For experiment [2], the system named is Human immunodeficiency virus 1. Description: Antiviral activity against HIV1 harboring vesicular stomatitis virus glycoprotein infected in human 293T cells assessed as inhibition of viral replication after 48 hrs by luciferase activity based luminometer analysis. The class given is functional, organism-based. Particulars: Human immunodeficiency virus 1, HEK-293T.

The next experiment has as its system MCF7. Description: Cytotoxicity against human MCF7 cells at 10^-6 M after 96 hrs by MTT assay. In kind it is functional, cell-based.
Another experiment concerns Bel-7402. Kind of experiment: Cytotoxicity against human Bel7402 cells at 10^-6 M after 96 hrs by MTT assay. The class given is functional, cell-based.
In experiment [3] the test system is Human immunodeficiency virus 1. Kind of experiment: Antiviral activity against HIV1 harboring vesicular stomatitis virus glycoprotein infected in human 293T cells assessed as inhibition of viral replication at 10 uM after 48 hrs by luciferase activity based luminometer analysis. In kind it is functional, organism-based.

As for `C/C1=C\[C@H]2[C@@H](O)[C@@H](C)C[C@]2(OC(=O)/C=C/c2ccccc2)C(=O)/C(C)=C/[C@H]2[C@H](CC1)C2(C)C`, the result in the experiment with HCT-8, in the experiment on Liver microsomes, in the experiment with BGC-823, with KETR3, in the experiment with A549 and with MCF7 was inactive. Besides, the result in the experiment with Bel-7402 was inactive. Besides, the Activity in the experiment on Aorta is under 30%. The inhibition entry in [1] is “inactive”. Besides, the IC50 in [2] amounted to 8.2 µM.
As for `CC(=O)O[C@H]1[C@@H](C)C[C@]2(OC(C)=O)C(=O)/C(C)=C/[C@H]3[C@H](CC/C(C)=C/[C@@H]12)C3(C)C`, the outcome (in the experiment on HCT-8; in the experiment with Liver microsomes; with BGC-823; in experiment [3]; with KETR3; in the experiment with A549) was inactive. For the same molecule, the outcome with MCF7 and in the experiment on Bel-7402 was inactive. Further, in the experiment on Aorta, the Activity is reported as under 30%. The inhibition result in [1] was “inactive”.
For the molecule `CC(=O)O[C@@H]1[C@H]2[C@@H](O)/C(C)=C\C[C@H]3[C@H](/C=C(\C)C(=O)[C@@]2(OC(=O)c2ccccc2)C[C@@H]1C)C3(C)C`, the result (in the experiment on HCT-8; in the experiment on Liver microsomes; with BGC-823; in experiment [3]; with KETR3; in the experiment with A549) was inactive. For the same molecule, the result in the experiment with MCF7 and in the experiment on Bel-7402 was inactive. The Activity in the experiment on Aorta came to 48%. Besides, in experiment [1], the inhibition result was “inactive”.
For the molecule `C/C1=C/C[C@H]2[C@@H](/C=C(\C)C(=O)[C@@]3(O)C[C@H](C)[C@H](OC(=O)/C=C/c4ccccc4)[C@H]3[C@H]1O)C2(C)C`, the outcome (in the experiment with HCT-8; in the experiment with Liver microsomes; in the experiment with BGC-823; in experiment [3]; in the experiment with KETR3; with A549) was inactive. In addition, the outcome in the experiment on MCF7 and with Bel-7402 was inactive. For the same molecule, the Activity in the experiment with Aorta was under 30%. For the same molecule, the inhibition result in [1] is “inactive”.

Broadly, the IC50 is the concentration that inhibits the measured activity by half.
